HNF4A DNA FP: change in binding of human HNF4A to DNA, primary screen, biochemical, fluorescence polarization, FITC-DNA; 1 h; Hepatocyte nuclear factor 4-alpha (Homo sapiens), P41235; activity change, % at 10 µM; 0.3% of 360,000 active; in the data active = activity change above about 30%, passing the limit was not always enough
Target sequence (P41235 whole entry, looked up): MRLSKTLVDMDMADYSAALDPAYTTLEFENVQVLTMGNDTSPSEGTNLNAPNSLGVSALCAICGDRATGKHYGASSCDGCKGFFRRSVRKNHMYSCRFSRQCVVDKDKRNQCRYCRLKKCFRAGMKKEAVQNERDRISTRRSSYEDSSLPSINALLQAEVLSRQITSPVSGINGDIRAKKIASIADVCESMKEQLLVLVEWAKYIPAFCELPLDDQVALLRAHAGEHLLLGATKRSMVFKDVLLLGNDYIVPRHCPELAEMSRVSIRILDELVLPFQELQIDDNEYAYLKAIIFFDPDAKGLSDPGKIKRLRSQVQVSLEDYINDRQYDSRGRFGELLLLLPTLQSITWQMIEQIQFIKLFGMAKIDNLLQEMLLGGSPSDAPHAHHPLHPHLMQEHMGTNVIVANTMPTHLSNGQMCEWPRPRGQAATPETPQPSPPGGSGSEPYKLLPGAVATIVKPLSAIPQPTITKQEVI
TPT1 inhibitor: Candida albicans TPT1 enzyme inhibitors, primary screen, biochemical, fluorescence polarization | AID 1962, 2009 | inhibition, % at 5 µM | 0.81% of 300,000 active | tRNA 2'-phosphotransferase TPT1 (Candida albicans SC5314) | recombinant caTPT1, FP RNA substrate dephosphorylation;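 active = inhibition above the mean of all tested compounds plus 3 SD, set per screening campaign, cut at about 24% in these data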;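 also: plate controls were DMSO alone for no effect and ferristatin control at 100 nM for full effect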
UBC9 SUMO inh: inhibitors of in vitro SUMOylation cascade, primary screen, biochemical, HTRF, uHTS; HTRF SUMOylation assay, SAE1/SAE2 + UBC9; SUMO-conjugating enzyme UBC9 (Homo sapiens), P63279; 0.36% of 290,000 active; inhibition, % at 35 µM; in the data active = inhibition above about 50%, passing the limit was not always enough
CSN deneddyl inh: inhibitors of CSN-mediated cullin deneddylation, primary screen, biochemical, fluorescence polarization, uHTS; COP9 signalosome complex subunit 5 (Homo sapiens), Q92905; Purified CSN, SCF-Nedd8-OG deneddylation; inhibition, % at 12.5 µM; 0.38% of 360,000 active;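 active = pattern-corrected inhibition above about 35%, with an unprinted fluorescence ratio check between 0.5 and 1.5, limit read from the data, passing the limit was not always enough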;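 also: 0% = enzyme with substrate and 100% = substrate without enzyme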
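Test system: purified human Csn5 enzyme expressed in HEK293T cells. Amount: 0.24 nM enzyme. Reagent: SCFSkp2-Nedd8OG substrate at 10 nM final. Schedule: 90 min incubation of compound, enzyme and substrate at room temperature. Detection: fluorescence polarization. Read-out: % inhibition of substrate cleavage by Csn5.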
SENP1 inh: human SENP1 catalytic domain inhibitors, primary screen, biochemical, FRET, uHTS | Sentrin-specific protease 1 (Homo sapiens), Q9P0U3 | recombinant SENP1 catalytic domain, CyPet-SUMO1-YPet FRET cleavage | inhibition, % at 10 µM | 0.21% of 360,000 active;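 active = inhibition at least 30% at 10 µM, raw YFP signal under a set limit, fluorescence ratio 0.5 to 1.5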;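 also: 0% = enzyme with DMSO and 100% = no enzyme wells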
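Assay system – human recombinant His6-tagged SENP1 catalytic domain enzyme · Input – SENP1 enzyme, 20 pM final · Buffer or medium – Tris pH 8 buffer plus EDTA, NaCl, BME, BSA, NP40, catalase · Schedule – 50 min reaction at room temperature · Technique – FRET read of cyan and yellow fluorescence · Control set – no-enzyme wells low, DMSO-plus-enzyme wells high control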
Rpn11 block: Rpn11 (PSMD14) deubiquitinase inhibitors, primary screen, biochemical, fluorescence polarization, uHTS | human 26S proteasome, Ub4-pepOG fluorescence polarization; 20S core pre-blocked with epoxomicin | 0.59% of 360,000 active | 26S proteasome non-ATPase regulatory subunit 14 (Homo sapiens), O00487 | calls only at 20 µM | AID 588493, 2011;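 active = inhibition at 20 µM, scaled to each plate's controls, above about 33%, limit read from the data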
caTPT1 confirm: Candida albicans TPT1 inhibitors, confirmation, biochemical, fluorescence polarization, triplicate | inhibition, % at 5 µM | shares compounds with TPT1 inhibitor | recombinant caTPT1, RNase T1 coupled | 74% of 2,400 active;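 active = inhibition above the primary screen limit, the mean inhibition of all tested compounds plus 3 SD, cut at about 25% in these data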
RNase T1 counter: RNase T1 inhibitors, counter-screen for TPT1 inhibitor project, biochemical, fluorescence polarization; shares compounds with TPT1 inhibitor; RNase T1 cleavage, 1536-well; inhibition, % at 5 µM; 83% of 2,400 active;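 active = inhibition above the solvent-only control well mean plus 3 SD, limit set per screening run, cut at about 23% in these data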;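 also: plate controls were DMSO wells with enzyme for no effect and wells without RNase T1 for full effect; inhibitors block cleavage so intact labeled substrate keeps polarization high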
Target sequence (P00651 whole entry, looked up): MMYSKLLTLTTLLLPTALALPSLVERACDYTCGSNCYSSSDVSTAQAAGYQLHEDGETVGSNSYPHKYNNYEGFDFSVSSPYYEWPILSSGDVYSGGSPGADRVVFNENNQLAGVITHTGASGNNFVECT
* hit, by the source's call; i = inactive; . = no result shown; + = active, no number; ! = a repeat was not active. This is a sample that favours compounds with a hit; in the whole collection about 1.8% have one here.

SMILES | HNF4A DNA FP | TPT1 inhibitor | UBC9 SUMO inh | CSN deneddyl inh | SENP1 inh | Rpn11 block | caTPT1 confirm | RNase T1 counter
CCNc1ccc(Br)cc(C(=O)/C=C/c2ccc(Cl)cc2Cl)c1=O | 15 | 69* | 19 | 28 | -13 | i | 85* | 92*
O=C(O)COc1ccccc1/C=C1\SC(=S)N(/N=C/c2ccccc2O)C1=O | 5 | 2 | -3 | 13 | -3 | i | . | .
COc1ccccc1CNC(=O)c1oc2ccccc2c1C | -1 | -1 | 0 | 1 | -1 | i | . | .
CC(=O)NCCCc1nc2ccccc2n1Cc1cc(C)ccc1C | 2 | -1 | -7 | -5 | 1 | i | . | .
COc1ccc(-c2ccc(-c3noc(-c4cccs4)n3)c(OC)n2)cc1 | 25 | 26* | 8 | 10 | -25 | . | 28* | 39*
COc1ccc(OCCN2C(=O)c3ccccc3C2=O)c([N+](=O)[O-])c1 | 0 | -3 | 5 | 3 | 0 | i | . | .
CCOC(=O)c1sc(N)c(C#N)c1COC(=O)CNC(=O)c1cc(OC)c(OC)c(OC)c1 | 99* | 79* | 1 | 71* | 16 | . | 92* | 103*
Cc1cc(/C=N/Nc2ccc([N+](=O)[O-])cn2)c(C)n1-c1ccccc1 | 7 | 31* | 32 | 1 | 24 | i | 35* | 47*
COc1ccc(N=Cc2sc(O)c3ccccc23)cc1 | 80 | 147* | 9 | 82 | -20 | . | 120* | 116*
COc1cc(/C=C/c2sc3ccccc3[n+]2CCCS(=O)(=O)[O-])ccc1O | 87* | 86* | -27 | 127 | 67 | . | 97* | 101*
O=C(CSc1nnnn1-c1ccccc1)Nc1nsc(-c2ccc(Cl)cc2)n1 | 0 | -1 | 38 | 10 | 2 | i | . | .
Cn1ccnc1C(=O)c1ccccc1Cl | 0 | -3 | 13 | -2 | 1 | i | . | .
Cc1cc(=O)oc2c3c4c(cc12)OCCN4CCC3 | 6 | 30* | 18 | -3 | -22 | i | 13 | 22*
CN1CCc2c(sc3nc(SCC(=O)N4CCCCC4)n(-c4ccccc4)c(=O)c23)C1 | 4 | 6 | 4 | -5 | -81 | i | . | .
COc1ccc(NC(=O)N2CCN(S(C)(=O)=O)CC2)cc1OC | -1 | -3 | 19 | 1 | 0 | i | . | .
Cc1nc2ccccc2c(=O)n1/N=C/c1c(O)ccc2ccccc12 | 7 | 39* | -2 | -18 | -22 | i | 5 | 8
O=Cc1ccc(OCc2ccccn2)cc1 | -2 | 51* | 9 | -1 | 2 | i | 2 | 1
COC(=O)Cn1c(=O)c2c(n(Cc3ccccc3)c1=O)N/C(=C/c1ccc(Br)cc1)C2=O | 14 | 43* | 42 | 13 | -36 | . | 32* | 47*
O=S(=O)(NCCCCCNS(=O)(=O)c1ccc(F)cc1)c1ccc(F)cc1 | 1 | -2 | -12 | -1 | -1 | i | . | .
OC1(c2cccc(C(F)(F)F)c2)CCNCC1 | 1 | 1 | 7 | -1 | 0 | i | . | .
COc1ccc(C(=O)C[n+]2cc(Br)cc3ccccc32)cc1[N+](=O)[O-] | 3 | 45* | -23 | -1 | 50 | i | 39* | 56*
N=C(N)SCc1nc2ccccc2c(=O)n1-c1ccccc1 | 16 | 26*! | -5 | 2 | -51 | i | 28* | 37*
Cc1c(N=C2N=C(NC(=O)c3cccs3)c3ccccc32)c(=O)n(-c2ccccc2)n1C | 48 | 85* | 8 | 34 | 5 | . | 113* | 113*
CC1=NCC(C)c2c1[nH]c1ccccc21 (stereo not given) | 2 | 56* | 15 | 6 | -10 | i | 17 | 27*
N#Cc1ccc(OCC(=O)OCC(=O)NC2CC2)cc1 | 1 | . | . | 4 | 4 | i | . | .
SMILES | HNF4A DNA FP | TPT1 inhibitor | UBC9 SUMO inh | CSN deneddyl inh | SENP1 inh | Rpn11 block | caTPT1 confirm | RNase T1 counter
O=C(Cc1ccccc1)Nn1c(O)c(/C=C2\C=Nc3ccccc32)sc1=S | 53* | 139* | 5 | 9 | -25 | i | 94* | 105*
CCn1c(=N)c(S(=O)(=O)c2ccccc2)cc2c(=O)n3ccccc3nc21 | 1 | 2 | 23 | 8 | -33 | i | . | .
CCCCCCN1C=CC(=C/C=C(\C#N)C(=O)OCC)C=C1 | 196 | 176* | -6 | 56 | -22 | . | 193* | 173*
CCCOc1ccc(C2=NNC(=O)CC2)cc1 | 4 | 1 | 12 | -1 | 2 | i | . | .
CN(C)CCCN(C(=O)c1ccc(Br)s1)c1nc2cc3c(cc2s1)OCCO3 | 1 | 31* | . | 5 | -69 | i | 28* | 30*
CN(C)c1ccc(/C=C2\SC(=S)N(Nc3ncc(C(F)(F)F)cc3Cl)C2=O)cc1 | 166 | 123* | -14 | -68 | -23 | . | 141* | 130*
CCOC(=O)c1c(N)n(C2CC(C)(C)NC(C)(C)C2)c2nc3ccccc3nc12 | 1 | 2 | 27 | -5 | -111 | i | . | .
CCC(=O)Nc1ccc(Cl)c(NC(=S)NC(=O)c2cc3ccccc3o2)c1 | 4 | 1 | 15 | 3 | -1 | i | . | .
COc1cc(/C=C(\C#N)c2nc3c(s2)CCCC3)ccc1O | . | 146* | -11 | . | . | . | 168* | 152*
